Data on 30 compounds can be found in ChEMBL document CHEMBL3603743, “Design, synthesis and biological evaluation of saccharin-based N-hydroxybenzamides as histone deacetylases (HDACs) inhibitors” (Bioorg Med Chem, 2015).

Assay [1] addresses Histone deacetylase (HDAC1 and HDAC2) (Homo sapiens, UniProt Q13547+Q92769). Nature of the assay: Inhibition of HDAC1/2 in human HeLa cells nuclear extracts using acetylated histone peptide as substrate after 30 mins by Color de Lys assay. It is filed as cell-based.
The subject of assay [2] is MDA-MB-231. Put plainly: Antiproliferative activity against human MDA-MB-231 cells after 48 hrs by MTT assay. It is filed as functional, cell-based. The conditions noted are these: MDA-MB-231, 48 h. (Formazan colour is commonly taken as a measure of viable cells.)
Assay [3] is described as follows: Antiproliferative activity against human KG1 cells after 48 hrs by MTT assay. It is filed as functional, cell-based. The following applies: KG-1, 48 h.
The test system of assay [4] is PC-3. Nature of the assay: Antiproliferative activity against human PC3 cells after 48 hrs by MTT assay. The format is functional, cell-based. The following applies: PC-3, 48 h.
In assay [5] the test system is MDA-MB-231. Nature of the assay: Induction of apoptosis in human MDA-MB-231 cells assessed as late apoptotic cells at 1 uM after 24 hrs using Annexin V-FITC and propidium iodide staining by flow cytometry (reference value: 4.04%). It is filed as functional. In a few lines:
(§1)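 MDA-MB-231 cells (1.2 × 10⁵) exposed to compound for 24 h, then harvested and washed in PBS. Cells resuspended in Annexin V-FITC binding buffer, stained with Annexin V-FITC plus propidium iodide for 10 min at room temperature, held on ice and analysed by flow cytometry.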
In general terms: A flow cytometer gives signals particle by particle.

In assay [6] the test system is MDA-MB-231. Put plainly: Induction of apoptosis in human MDA-MB-231 cells assessed as early apoptotic cells at 1 uM after 24 hrs using Annexin V-FITC and propidium iodide staining by flow cytometry (reference value: 2.60%). It is filed as functional. In a few lines:
as §1

Assay [7] deals with MDA-MB-231. Nature of the assay: Induction of apoptosis in human MDA-MB-231 cells assessed as late apoptotic cells at 4 uM after 24 hrs using Annexin V-FITC and propidium iodide staining by flow cytometry (reference value: 4.04%). It is filed as functional. In a few lines:
as §1

Assay [8] has as its system MDA-MB-231. Put plainly: Induction of apoptosis in human MDA-MB-231 cells assessed as early apoptotic cells at 4 uM after 24 hrs using Annexin V-FITC and propidium iodide staining by flow cytometry (reference value: 2.60%). The format is functional. In a few lines: as §1
Assay [9] has as its system MDA-MB-231. Nature of the assay: Induction of apoptosis in human MDA-MB-231 cells assessed as total apoptotic cells at 1 uM after 24 hrs using Annexin V-FITC and propidium iodide staining by flow cytometry. It is filed as functional. The method, boiled down:
as §1

`O=C(CCN1C(=O)c2ccccc2S1(=O)=O)Nc1cccc(C(=O)NO)c1`: the IC50 (as a rule, the concentration that inhibits the measured activity by half) in assay [1] was greater than 5 µM. As to `O=C(CCCN1C(=O)c2ccccc2S1(=O)=O)Nc1cccc(C(=O)NO)c1`, the IC50 in [1] was greater than 5 µM. On the same count and under the same terms, under `O=C(CCCCN1C(=O)c2ccccc2S1(=O)=O)Nc1cccc(C(=O)NO)c1` stands greater than 5 µM; under `O=C(CCCCCN1C(=O)c2ccccc2S1(=O)=O)Nc1cccc(C(=O)NO)c1`, greater than 5 µM. The same measure, in the same setting: then `O=C(CCCCCN1C(=O)c2ccc([N+](=O)[O-])cc2S1(=O)=O)Nc1cccc(C(=O)NO)c1`, with greater than 5 µM; and `O=C(CCN1C(=O)c2ccccc2S1(=O)=O)Nc1ccc(C(=O)NO)cc1`, with 0.3 µM. Regarding `O=C(CCN1C(=O)c2ccc([N+](=O)[O-])cc2S1(=O)=O)Nc1ccc(C(=O)NO)cc1`, the IC50 in [1] was found to be 2.02 µM. Still for that read-out and setting: then `O=C(CCN1C(=O)c2ccc(I)cc2S1(=O)=O)Nc1ccc(C(=O)NO)cc1`, with 0.523 µM. In the case of `O=C(CCN1C(=O)c2ccc(-c3ccccc3)cc2S1(=O)=O)Nc1ccc(C(=O)NO)cc1`, the IC50 in assay [1] came out at 1.7 µM; in [2], 3.45 µM; in [3], 5.23 µM; in assay [4], 8.79 µM. Further, the Activity is 7.49% in [5]; 9.27% in assay [6]; 9.86% in assay [7]; 13.48% in assay [8]; 16.76% in assay [9]. `O=C(CCCN1C(=O)c2ccccc2S1(=O)=O)Nc1ccc(C(=O)NO)cc1`: the values for the IC50 in assay [1], in assay [2] and in [4] were 0.233 µM, 8.71 µM and greater than 25 µM, respectively. For the same compound, the Activity in assay [5] was found to be 4.06%; in assay [6] it was 3.44%; in assay [7], 5.35%; in assay [8], 4.7%; in assay [9] it was 7.5%. In turn, `O=C(CCCN1C(=O)c2ccc([N+](=O)[O-])cc2S1(=O)=O)Nc1ccc(C(=O)NO)cc1` had an IC50 in [1] of 1.66 µM. On the same count and under the same terms, then `O=C(CCCN1C(=O)c2ccc(I)cc2S1(=O)=O)Nc1ccc(C(=O)NO)cc1`, with 0.419 µM. As to `O=C(CCCN1C(=O)c2ccc(-c3ccccc3)cc2S1(=O)=O)Nc1ccc(C(=O)NO)cc1`, the IC50 in [1] was 1.51 µM; in assay [2] it was 9.9 µM; in assay [3] it was 11.6 µM; in assay [4], greater than 25 µM. As to `O=C(CCCCN1C(=O)c2ccc(I)cc2S1(=O)=O)Nc1ccc(C(=O)NO)cc1`, the IC50 in assay [1] came out at 0.305 µM.

For the compound `O=C(CCCCN1C(=O)c2ccc(-c3ccccc3)cc2S1(=O)=O)Nc1ccc(C(=O)NO)cc1`, the IC50 in assay [1] was greater than 5 µM. Still for that read-out and setting: under `O=C(CCN1C(=O)c2ccccc2S1(=O)=O)NCc1ccc(C(=O)NO)cc1` stands 2.79 µM.

In assay [1], `O=C(CCCCN1C(=O)c2ccccc2S1(=O)=O)NCc1ccc(C(=O)NO)cc1` registered an IC50 of 3.4 µM. Same read-out and setting: then `O=C(CCCCCN1C(=O)c2ccccc2S1(=O)=O)NCc1ccc(C(=O)NO)cc1`, with 2.65 µM; and `O=C(NO)c1ccc(CN2C(=O)c3ccccc3S2(=O)=O)cc1`, with 1.398 µM. Still for that read-out and setting: under `O=C(NO)c1ccc(CN2C(=O)c3ccc([N+](=O)[O-])cc3S2(=O)=O)cc1` stands greater than 5 µM. As to `O=C(NO)c1ccc(CN2C(=O)c3ccc(I)cc3S2(=O)=O)cc1`, the IC50 in assay [1] turned out to be 1.335 µM. `O=C(NO)c1ccc(CN2C(=O)c3ccc(-c4ccccc4)cc3S2(=O)=O)cc1` had a 50% inhibitory concentration (IC50) in assay [1] of 0.386 µM.

Take `O=C(NO)c1ccc(CN2C(=O)c3ccc(NC(=O)c4ccccc4)cc3S2(=O)=O)cc1`: the IC50 in assay [1] worked out at 0.38 µM. Same read-out and setting: then `O=C(NO)c1ccc(CN2C(=O)c3ccc(NC(=O)c4ccc(-c5ccccc5)cc4)cc3S2(=O)=O)cc1`, with greater than 5 µM; and `COc1cc(C(=O)Nc2ccc3c(c2)S(=O)(=O)N(Cc2ccc(C(=O)NO)cc2)C3=O)cc(OC)c1OC`, with 1.71 µM; and `O=C(NO)c1ccc(CN2C(=O)c3ccc(NC(=O)c4ccc(C(F)(F)F)cc4)cc3S2(=O)=O)cc1`, with 1.413 µM. For `O=C(NO)c1ccc(CN2C(=O)c3ccc(NC(=O)c4ccc(F)cc4)cc3S2(=O)=O)cc1`, the IC50 in [1] was 0.646 µM. On the same count and under the same terms, under `O=C(Cc1ccccc1)Nc1ccc2c(c1)S(=O)(=O)N(Cc1ccc(C(=O)NO)cc1)C2=O` stands 0.53 µM; under `Cc1ccc(/C=C/C(=O)Nc2ccc3c(c2)S(=O)(=O)N(Cc2ccc(C(=O)NO)cc2)C3=O)cc1`, 1.297 µM. Turning to `O=C(CCCCCCC(=O)Nc1ccccc1)NO` [VORINOSTAT], the Activity in assay [5] came to 3.32%; in [6], 8%; in [7] it was 7.66%; in [8], 7.1%; in assay [9], 11.32%.
